EBNA-1 inh: blocks EBNA-1 binding to DNA | EBNA-1 DNA binding, fluorescence polarization | inhibition, % at 14.8 µM | 300,000 compounds, 0.34% hits | AID 1950; in the data active = inhibition above about 28%
NS3 helicase inh: HCV NS3 helicase inhibition. inhibition, % at 10.9 µM. 290,000 compounds, 0.56% hits. NS3 helicase DNA unwinding, Cy5 molecular beacon fluorescence;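 active = inhibition above the mean of all tested compounds plus 3 SD, set per campaign, cut at about 35% in these data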;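 also: 0% = DMSO wells and 100% = thioflavine S control wells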
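Test system: hepatitis C virus NS3 helicase domain fragment enzyme. Also added: annealed dual-labelled DNA beacon duplex, ATP-started. Timing: 60 min unwinding reaction at 25 °C after ATP addition. Technique: Cy5 fluorescence. Measure: % inhibition of unwinding.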
PP1 inh: blocks human PP1-alpha phosphatase, a PP5 counter-screen; inhibition, % at 6.7 µM; purified PP1alpha, OMFP fluorescence; 320,000 compounds, 0.9% hits; AID 2235; P62136;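 active = inhibition above the mean inhibition of all tested compounds plus 3 SD, computed separately for each screening campaign, cut at about 15% in these data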
ZTA counter: counter-screen for EBNA-1 inhibitors: inhibitors of Epstein-Barr virus ZTA. ZTA-DNA binding, fluorescence polarization. 320,000 compounds, 0.15% hits. inhibition, % at 11 µM; in the data active = inhibition above about 33%
HCV core dimer: HCV core protein dimerization inhibition; TR-FRET GST/Flag-core106 dimerization, 1536-well; inhibition, % at 5 µM; 300,000 compounds, 0.33% hits;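 active = inhibition above the mean of all tested compounds plus 3 SD, set per screening campaign, cut at about 45% in these data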
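assay system = GST-tagged and Flag-tagged HCV core protein residues 1-106 | controls = unlabelled core106 and no-GST-core106 wells | incubation = compound-protein-antibody incubation 4 h at 22.5 °C | probe or stimulus = Eu donor and XL665 acceptor anti-tag antibodies | read-out = % inhibition based on acceptor/donor emission ratio | signal = TR-FRET 671 and 617 nm emission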
PP1 confirm: confirmation of human PP1 phosphatase inhibitors; shares compounds with PP1 inh; purified PP1alpha, OMFP substrate fluorescence; inhibition, % at 6.7 µM; 1,900 compounds, 52% hits;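 active = mean PP1 inhibition above a set limit taken from the earlier primary screen, cut at about 15% in these data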
PP5 inh counter: PP5 phosphatase inhibition, counter-screen for PP1 inhibitors. shares compounds with PP1 inh. purified PP5c, OMFP fluorescence. inhibition, % at 6.7 µM. 1,900 compounds, 4% hits. AID 2360;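 active = mean PP5 inhibition over triplicate wells above about 9.5% taken from the earlier PP1 screen, limit read from the data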
Target sequence (P53041 whole entry, looked up): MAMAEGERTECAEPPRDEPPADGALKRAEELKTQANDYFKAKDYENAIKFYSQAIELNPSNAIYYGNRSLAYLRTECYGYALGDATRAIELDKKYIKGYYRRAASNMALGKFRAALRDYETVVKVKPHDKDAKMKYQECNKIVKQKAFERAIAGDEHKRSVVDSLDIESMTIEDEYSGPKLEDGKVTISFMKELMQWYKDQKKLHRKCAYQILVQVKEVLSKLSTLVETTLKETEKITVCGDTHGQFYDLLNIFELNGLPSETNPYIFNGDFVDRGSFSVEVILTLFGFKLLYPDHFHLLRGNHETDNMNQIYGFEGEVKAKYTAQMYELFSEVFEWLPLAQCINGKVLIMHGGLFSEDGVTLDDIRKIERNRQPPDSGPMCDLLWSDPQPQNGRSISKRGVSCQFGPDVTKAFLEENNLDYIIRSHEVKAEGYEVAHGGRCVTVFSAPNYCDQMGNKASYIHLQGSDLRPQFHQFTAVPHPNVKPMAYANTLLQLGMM
Numbers without * were called inactive; / = not tested or not shown. Sampled rows, rich in hits. Any-hit rate of the full collection: about 1.9%.

SMILES	EBNA-1 inh	NS3 helicase inh	PP1 inh	ZTA counter	HCV core dimer	PP1 confirm	PP5 inh counter
CCn1c2ccccc2c2cc(NC(=O)COC(=O)c3ccc(NC(=O)CC#N)cc3)ccc21	16	/	64*	6	74*	46*	-4
CN(c1ccccc1)S(=O)(=O)c1ccc(C(=O)Nc2nnc(-c3ccco3)o2)cc1	-6	7	22*	-9	7	20*	2
CCOC(=O)C1=C(O)C(=O)N(c2ccc(S(N)(=O)=O)cc2)C1c1ccc(Br)cc1 (stereo not given)	16	20	21*	6	2	7	-7
N#Cc1ccc(C23CC4(C2)[C@H](CN(P(=O)(c2ccccc2)c2ccccc2)[C@@H]4c2ccccc2)C3c2ccc(Cl)nc2)cc1 (stereo not given in full)	3	/	18*	11	53*	6	4
CC(/C=C1\SC(=S)N(CCCC(=O)Nc2ccc(C(=O)O)cc2)C1=O)=C\c1ccccc1	14	22	19*	19	33	11	-4
O=C(O)/C(=C\c1ccc(Cl)c([N+](=O)[O-])c1)c1ccc(S(=O)(=O)N2CCCCC2)s1	-1	16	5	6	16	/	/
Cc1ccc(S(=O)(=O)Nc2cccc(-c3ccc(N4CCCCCC4)nn3)c2)cc1	8	-11	18*	4	20	11	1
C/C(=N\NC1=NCCN1)c1ccc(N)c([N+](=O)[O-])c1	4	6	-4	12	0	/	/
O=C(Nc1nnc(-c2ccc(F)cc2)o1)c1cccc([N+](=O)[O-])c1	-3	12	19*	14	-8	16*	3
Clc1ccc(C2=Nn3c(nnc3-c3n[nH]c4c3CCC4)SC2)cc1Cl	5	-17	23*	18	17	28*	3
COc1ccccc1NS(=O)(=O)NC(=O)c1c(C)[nH]c2ccccc12	8	4	1	8	3	/	/
COc1ccc(C(=O)N/N=C/c2ccc3cccc(O)c3n2)cc1	-7	-2	20*	-17	-21	5	2
Cc1cc(C)cc(OCC(=O)OCC(=O)c2ccc3c(c2)NC(=O)CO3)c1	-7	0	0	-2	7	/	/
COc1ccc(Cn2c(-c3ccccc3C)nc3c(c(=O)c4ccccc4n3C)c2=O)cc1	2	/	-1	-3	20	/	/
C/C=C(/C)C(=O)Nc1cccc(C2=NOC3(C2)C[C@H](C(N)=O)N(C(=O)c2ccccc2)C3)c1 (stereo not given in full)	9	/	42*	-18	-10	1	-2
O=C(Nc1cccnc1)C(Cc1ccccc1)n1cccc1 (stereo not given)	-14	8	2	-6	1	/	/
OCc1nc2c(ccc3ccccc32)[nH]1	7	3	-3	18	5	/	/
Cc1ccc(C2C(C#N)=C(N)Oc3cc(N)ccc32)cc1 (stereo not given)	-7	-6	-1	3	1	/	/
CC(NC(=O)C(=O)N1CCCCC1)C(c1cccs1)N1CCN(C)CC1 (stereo not given)	-23	4	1	-13	-5	/	/
Cc1ccc(-n2nc(-c3ccco3)cc2C(=O)O)cc1	7	21	20*	13	6	17*	-10
C#CCOCCOCCOCCNc1nc(N2CCN(C(=O)CCCCCCCCCCNC(=O)[C@H]([C@@H](C)CC)n3cc(CCCCCN)nn3)CC2)nc(N2CCN(C(=O)CCCCCCCCCCNC(=O)[C@H](CO)n3cc(CCCCCN)nn3)CC2)n1	-15	/	53*	-2	7	26*	-2
O=C(Nc1cccc([N+](=O)[O-])c1)c1cc2ccccc2cc1O	-8	10	23*	-1	-3	19*	-1
Cc1c(NC(=O)c2cccnc2C(=O)O)cccc1C(=O)O	-2	1	25*	0	-15	0	3
O=C(Nc1nc(-c2ccccn2)cs1)c1ccc(F)c(S(=O)(=O)N2CCOCC2)c1	/	/	30*	-16	/	37*	2
COc1ccc(/C=C/C(=O)NC(=S)Nc2cc([N+](=O)[O-])ccc2O)cc1OC	5	7	43*	17	31	39*	-2
SMILES	EBNA-1 inh	NS3 helicase inh	PP1 inh	ZTA counter	HCV core dimer	PP1 confirm	PP5 inh counter
COc1ccc(-c2cc3nc4ccccc4n3c(N)c2C#N)cc1	1	4	18*	-5	7	17*	-4
CC(C)(C)NC(=O)C(c1ccccn1)N(C(=O)c1csnn1)C1CCCC1 (stereo not given)	-13	-1	-8	2	-1	/	/
COc1ccc(S(=O)(=O)N2CCOCC2)cc1NC(=O)CNC(=O)c1cccs1	/	/	-4	10	/	/	/
COc1ccc(NC(=O)CSc2nc3ccccc3nc2N2CCCC2)cc1	4	-20	1	3	20	/	/
Cc1cc(/C=N/NC(N)=S)c(C)n1-c1ccc(Br)cc1	9	-6	25*	-6	29	16*	-4
CCOC(=O)c1ccc(/C=C2/C=C(c3ccccc3)N(c3ccc(Cl)c(C(=O)O)c3)C2=O)cc1	-3	14	20*	-5	30	13	-2
CNC(=O)C(=O)Nc1cc2c3c(c1)CCN3C(=O)CC2	1	1	-1	3	4	/	/
CC(C)(C)c1ccc(C(=O)NN2C(=O)CSC2=S)cc1	4	10	0	6	3	/	/
CCCc1nc(NC(=O)c2ccccc2)nc(NC(=O)c2ccccc2)n1	10	4	-1	8	-3	/	/
CCOC(=O)c1c(N2C(=O)Nc3cc(Cl)c(Cl)cc3N2O)sc2c1CCCCC2	8	16	19*	2	21	17*	0
Cc1ccc(C(=O)Nc2ccccn2)cc1S(=O)(=O)N1CCOCC1	5	/	-6	5	-2	/	/
Cc1nn(-c2ccc(F)cc2)c(C)c1/C=C/C(=O)N1CCNC(=O)C1	1	-16	1	-13	-13	/	/
C/C=C\C=C/C(=O)Nc1cccc(C2=NOC3(C2)C[C@H](C(N)=O)N(C(=O)CC)C3)c1 (stereo not given in full)	8	/	-1	8	41	/	/
CC1CCN(Cc2c(C(=O)N/N=C/c3ccccc3O)nnn2-c2nonc2N)CC1	-9	2	22*	11	21	17*	-5
Cc1ccc(NC(=O)CN(C)C(=O)c2cc(-c3ccco3)nc3ccccc23)cc1	2	/	28*	-18	65*	0	-1
O=C(OCC1OC(n2ncc(=O)[nH]c2=O)C(OC(=O)c2ccccc2)C1OC(=O)c1ccccc1)c1ccccc1 (stereo not given)	10	6	24*	15	10	22*	4
O=C(NC1CCN(Cc2ccccc2)CC1)c1cccc(S(=O)(=O)Nc2ccc(F)cc2)c1	/	/	0	14	/	/	/
CN1CCN(Cc2c(O)ccc3occ(C(=O)c4ccccc4)c23)CC1	-4	-13	1	-17	-8	/	/
COC1CCN(Cc2c(C(=O)N3CCN(C4CCCCC4)CC3)nc3ccccn23)CC1	-3	-3	-8	-4	5	/	/
CCOC(=O)C1(C)C=C(Nc2ccc(OC)cc2)C(=O)N1c1ccc(OC)cc1 (stereo not given)	4	3	0	-12	-8	/	/
N#CC1=C(S)N=C(N)C(c2nc(-c3ccccc3)cs2)C12CCCCC2 (stereo not given)	-11	2	0	-10	17	/	/

Compound activity deposited in PubChem by The Scripps Research Institute Molecular Screening Center.
